Test [1] addresses T1, Ephrin type-B receptor 4 (Homo sapiens, UniProt P54760).
T1 sequence (P54760 whole entry): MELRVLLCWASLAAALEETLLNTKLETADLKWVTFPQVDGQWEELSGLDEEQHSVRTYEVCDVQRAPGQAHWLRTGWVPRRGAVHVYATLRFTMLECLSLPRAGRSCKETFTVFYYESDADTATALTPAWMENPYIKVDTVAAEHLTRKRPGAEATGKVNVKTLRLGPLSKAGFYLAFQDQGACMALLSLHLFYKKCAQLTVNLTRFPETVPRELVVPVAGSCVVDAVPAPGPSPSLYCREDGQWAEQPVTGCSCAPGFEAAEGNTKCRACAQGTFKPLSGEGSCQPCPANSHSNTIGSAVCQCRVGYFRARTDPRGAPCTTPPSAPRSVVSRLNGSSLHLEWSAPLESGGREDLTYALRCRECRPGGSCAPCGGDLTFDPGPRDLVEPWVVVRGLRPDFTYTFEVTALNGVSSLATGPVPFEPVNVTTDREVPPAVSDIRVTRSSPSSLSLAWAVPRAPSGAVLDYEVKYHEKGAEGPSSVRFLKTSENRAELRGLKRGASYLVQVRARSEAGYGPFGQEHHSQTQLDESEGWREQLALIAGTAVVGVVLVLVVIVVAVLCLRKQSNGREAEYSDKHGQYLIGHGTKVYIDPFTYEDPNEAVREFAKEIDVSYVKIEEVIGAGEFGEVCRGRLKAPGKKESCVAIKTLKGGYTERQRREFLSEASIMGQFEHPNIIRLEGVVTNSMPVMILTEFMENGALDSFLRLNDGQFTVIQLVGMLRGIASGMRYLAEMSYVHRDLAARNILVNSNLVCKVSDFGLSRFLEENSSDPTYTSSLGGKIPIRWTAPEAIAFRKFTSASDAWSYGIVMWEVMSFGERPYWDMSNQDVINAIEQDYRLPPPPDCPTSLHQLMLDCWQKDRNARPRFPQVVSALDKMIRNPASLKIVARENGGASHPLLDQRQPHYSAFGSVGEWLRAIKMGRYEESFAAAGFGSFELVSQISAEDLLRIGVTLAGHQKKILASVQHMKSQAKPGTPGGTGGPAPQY
The experiment in a line: Inhibition of EphB4 by [gamma33-P]ATP based assay.

Test [2] concerns the target Serine/threonine-protein kinase pim-2 (Homo sapiens) (UniProt Q9P1W9). The experiment in a line: Inhibition of PIM2 assessed as remaining enzyme activity at 3 uM relative to DMSO. An outline of the steps: (§1)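 Radiometric kinase assay run robotically at room temperature for 30 min. Contained 10 mM magnesium acetate and [γ-33P]ATP (800 cpm/pmol) at 5, 20 or 50 μM, chosen per kinase to be at or below its ATP Km. Reactions were started with MgATP, stopped with orthophosphoric acid and spotted onto P81 filters. Result is mean % activity of duplicates at one inhibitor concentration versus DMSO control.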

Test [3] has as its target Dual specificity mitogen-activated protein kinase kinase 1 (Homo sapiens) (UniProt Q02750). Nature of the test: Inhibition of MKK1 assessed as remaining enzyme activity at 3 uM relative to DMSO. Put shortly:
as §1

The target in test [4] is Ribosomal protein S6 kinase beta-1 (Homo sapiens) (UniProt P23443). The experiment in a line: Inhibition of S6K1 assessed as remaining enzyme activity at 3 uM relative to DMSO.
For test [5], the target named is Serine/threonine-protein kinase PLK1 (Homo sapiens) (UniProt P53350). Nature of the test: Inhibition of PLK1 assessed as remaining enzyme activity at 3 uM relative to DMSO.
The target of test [6] is Insulin receptor-related protein (Homo sapiens) (UniProt P14616). The experiment in a line: Inhibition of IRR assessed as remaining enzyme activity at 3 uM relative to DMSO. An outline of the steps: (§2)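 Dundee kinase panel, radiometric: [γ-33P]ATP (800 cpm/pmol) at 5, 20 or 50 μM, at or below each kinase's ATP Km; 10 mM magnesium acetate; robotic, room temperature, 30 min. Reactions started with MgATP, stopped with orthophosphoric acid, spotted onto P81 filters. Inhibitor tested at a single concentration; mean % activity of duplicates relative to DMSO control.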

The target in test [7] is Tyrosine-protein kinase Yes (Homo sapiens) (UniProt P07947). Nature of the test: Inhibition of YES1 assessed as remaining enzyme activity at 3 uM relative to DMSO.
Sequence of Tyrosine-protein kinase Yes (Homo sapiens) (P07947 2-543 limits assumed): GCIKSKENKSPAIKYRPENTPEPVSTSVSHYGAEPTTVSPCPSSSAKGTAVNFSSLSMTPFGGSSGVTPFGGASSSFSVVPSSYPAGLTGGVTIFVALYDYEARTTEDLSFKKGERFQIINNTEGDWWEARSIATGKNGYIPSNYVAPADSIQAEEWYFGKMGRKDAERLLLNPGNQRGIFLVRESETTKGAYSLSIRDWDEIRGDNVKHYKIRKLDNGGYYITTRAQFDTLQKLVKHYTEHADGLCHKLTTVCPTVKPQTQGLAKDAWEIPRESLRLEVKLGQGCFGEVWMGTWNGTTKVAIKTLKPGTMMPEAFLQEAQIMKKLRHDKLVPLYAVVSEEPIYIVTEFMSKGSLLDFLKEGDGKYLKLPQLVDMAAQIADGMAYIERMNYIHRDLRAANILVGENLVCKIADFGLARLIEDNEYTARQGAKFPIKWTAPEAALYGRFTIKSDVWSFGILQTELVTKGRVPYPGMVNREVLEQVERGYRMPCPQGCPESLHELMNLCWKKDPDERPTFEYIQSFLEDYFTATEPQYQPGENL
In test [8] the target is Ribosomal protein S6 kinase alpha-5 (Homo sapiens) (UniProt O75582). Nature of the test: Inhibition of MSK1 assessed as remaining enzyme activity at 3 uM relative to DMSO. An outline of the steps: as §1
The target in test [9] is T1, Ephrin type-B receptor 4. Nature of the test: Inhibition of EphB4 assessed as blockade of synthetic substrate phosphorylation by FRET assay.
Test [10] has as its target Ribosomal protein S6 kinase alpha-1 (Homo sapiens) (UniProt Q15418). The experiment in a line: Inhibition of RSK1 assessed as remaining enzyme activity at 1 uM relative to DMSO.
Test [11] has as its target Receptor tyrosine-protein kinase erbB-2 (Homo sapiens) (UniProt P04626). The experiment in a line: Binding affinity to ERBB2 assessed as percentage of kinase remaining bound to the bead at 1 uM by T7 phage display based binding assay. An outline of the steps: (§3)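 Competition binding assay run by a contract lab. Each kinase was expressed as a fusion to T7 phage, full-length for small kinases and catalytic domain for large ones. Phage were mixed with an immobilized known kinase inhibitor on streptavidin magnetic beads and with test compound at a single 1 μM. Kinase/phage still bound to the beads was quantified by qPCR and expressed as % of DMSO control.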

Test [12] has as its target Vascular endothelial growth factor receptor 2 (Homo sapiens) (UniProt P35968). The experiment in a line: Binding affinity to VEGFR2 assessed as percentage of kinase remaining bound to the bead at 1 uM by T7 phage display based binding assay. An outline of the steps: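 Kinases expressed as T7 phage fusions (full-length for small kinases, catalytic domain for large). Phage mixed with an immobilized known kinase inhibitor on streptavidin magnetic beads plus test compound at a single 1 μM concentration. Ligand displacement from the ATP site was read by quantitative PCR as % kinase/phage still bead-bound versus DMSO control. Human kinases.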

Test [13] deals with Fibroblast growth factor receptor 2 (Homo sapiens) (UniProt P21802). Nature of the test: Binding affinity to FGFR2 assessed as percentage of kinase remaining bound to the bead at 1 uM by T7 phage display based binding assay. Put shortly: as §3
Test [14] addresses Mitogen-activated protein kinase kinase kinase 9 (Homo sapiens) (UniProt P80192). Nature of the test: Inhibition of MLK1 assessed as remaining enzyme activity at 1 uM relative to DMSO. Put shortly:
as §1

In test [15] the target is Insulin receptor (Homo sapiens) (UniProt P06213). The experiment in a line: Inhibition of histidine-tagged IR assessed as remaining enzyme activity at 1 uM relative to DMSO.
Sequence of Insulin receptor (Homo sapiens) (P06213 28-758 limits assumed): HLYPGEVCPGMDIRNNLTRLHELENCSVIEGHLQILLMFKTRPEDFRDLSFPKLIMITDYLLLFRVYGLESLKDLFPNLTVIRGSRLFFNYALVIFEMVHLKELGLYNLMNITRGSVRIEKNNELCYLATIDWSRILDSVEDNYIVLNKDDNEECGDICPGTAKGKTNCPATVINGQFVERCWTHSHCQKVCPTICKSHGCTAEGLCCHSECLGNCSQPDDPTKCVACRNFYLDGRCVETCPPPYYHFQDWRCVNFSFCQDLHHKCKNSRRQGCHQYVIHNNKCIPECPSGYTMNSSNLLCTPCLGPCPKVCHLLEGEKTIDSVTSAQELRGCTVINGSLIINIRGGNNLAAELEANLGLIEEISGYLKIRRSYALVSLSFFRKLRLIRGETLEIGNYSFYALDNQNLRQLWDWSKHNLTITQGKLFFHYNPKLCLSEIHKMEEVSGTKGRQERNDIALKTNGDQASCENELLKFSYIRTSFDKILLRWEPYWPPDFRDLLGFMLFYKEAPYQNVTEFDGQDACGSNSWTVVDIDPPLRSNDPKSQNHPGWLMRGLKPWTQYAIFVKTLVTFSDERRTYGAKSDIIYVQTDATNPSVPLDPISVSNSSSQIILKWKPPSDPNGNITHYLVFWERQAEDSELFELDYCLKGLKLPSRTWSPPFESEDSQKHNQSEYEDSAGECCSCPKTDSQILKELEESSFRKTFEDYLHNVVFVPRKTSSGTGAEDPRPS
Sequence of Insulin receptor (Homo sapiens) (P06213 763-1382 limits assumed): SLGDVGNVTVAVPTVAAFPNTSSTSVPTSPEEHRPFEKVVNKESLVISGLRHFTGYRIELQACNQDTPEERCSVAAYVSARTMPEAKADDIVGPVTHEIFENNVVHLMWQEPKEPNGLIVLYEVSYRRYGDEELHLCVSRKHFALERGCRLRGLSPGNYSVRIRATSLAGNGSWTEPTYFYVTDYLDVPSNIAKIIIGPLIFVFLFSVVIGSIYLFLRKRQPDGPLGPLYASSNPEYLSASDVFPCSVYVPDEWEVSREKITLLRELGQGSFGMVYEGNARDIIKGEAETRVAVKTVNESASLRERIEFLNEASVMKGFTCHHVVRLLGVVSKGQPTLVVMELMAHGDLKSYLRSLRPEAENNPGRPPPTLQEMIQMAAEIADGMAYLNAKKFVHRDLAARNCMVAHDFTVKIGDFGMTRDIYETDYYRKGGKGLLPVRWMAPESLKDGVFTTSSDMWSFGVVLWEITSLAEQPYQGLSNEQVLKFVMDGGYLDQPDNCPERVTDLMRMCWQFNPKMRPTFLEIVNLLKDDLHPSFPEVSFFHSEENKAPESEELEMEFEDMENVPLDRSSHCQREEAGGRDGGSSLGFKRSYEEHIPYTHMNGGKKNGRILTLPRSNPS
The target of test [16] is TGF-beta receptor type-2 (Homo sapiens) (UniProt P37173). The experiment in a line: Binding affinity to TGFBR2 assessed as percentage of kinase remaining bound to the bead at 1 uM by T7 phage display based binding assay. An outline of the steps: as §3
For test [17], the target named is Dual specificity testis-specific protein kinase 1 (Homo sapiens) (UniProt Q15569). The experiment in a line: Binding affinity to TESK1 assessed as percentage of kinase remaining bound to the bead at 1 uM by T7 phage display based binding assay. An outline of the steps: as §3
Sequence of Dual specificity testis-specific protein kinase 1 (Homo sapiens) (Q15569 whole entry, looked up): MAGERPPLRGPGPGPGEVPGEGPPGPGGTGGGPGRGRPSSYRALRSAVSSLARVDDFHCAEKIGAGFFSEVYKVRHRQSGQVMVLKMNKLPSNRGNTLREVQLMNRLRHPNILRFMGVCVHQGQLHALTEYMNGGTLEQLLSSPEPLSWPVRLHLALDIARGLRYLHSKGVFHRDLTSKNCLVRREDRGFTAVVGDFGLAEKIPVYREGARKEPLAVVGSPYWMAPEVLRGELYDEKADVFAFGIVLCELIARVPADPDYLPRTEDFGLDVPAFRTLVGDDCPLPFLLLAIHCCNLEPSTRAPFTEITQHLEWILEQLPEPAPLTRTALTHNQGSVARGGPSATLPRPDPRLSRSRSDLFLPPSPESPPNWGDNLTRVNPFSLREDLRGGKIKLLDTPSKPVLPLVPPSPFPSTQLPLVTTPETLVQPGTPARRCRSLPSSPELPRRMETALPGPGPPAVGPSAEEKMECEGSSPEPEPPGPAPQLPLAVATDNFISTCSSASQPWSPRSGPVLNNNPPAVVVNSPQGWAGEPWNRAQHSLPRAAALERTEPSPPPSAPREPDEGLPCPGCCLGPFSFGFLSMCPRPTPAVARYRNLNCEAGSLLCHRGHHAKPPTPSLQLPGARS
In test [18] the target is Mitogen-activated protein kinase kinase kinase kinase 2 (Homo sapiens) (UniProt Q12851). The experiment in a line: Inhibition of GCK assessed as remaining enzyme activity at 1 uM relative to DMSO. Put shortly:
as §2

Sequence of Mitogen-activated protein kinase kinase kinase kinase 2 (Homo sapiens) (Q12851 whole entry): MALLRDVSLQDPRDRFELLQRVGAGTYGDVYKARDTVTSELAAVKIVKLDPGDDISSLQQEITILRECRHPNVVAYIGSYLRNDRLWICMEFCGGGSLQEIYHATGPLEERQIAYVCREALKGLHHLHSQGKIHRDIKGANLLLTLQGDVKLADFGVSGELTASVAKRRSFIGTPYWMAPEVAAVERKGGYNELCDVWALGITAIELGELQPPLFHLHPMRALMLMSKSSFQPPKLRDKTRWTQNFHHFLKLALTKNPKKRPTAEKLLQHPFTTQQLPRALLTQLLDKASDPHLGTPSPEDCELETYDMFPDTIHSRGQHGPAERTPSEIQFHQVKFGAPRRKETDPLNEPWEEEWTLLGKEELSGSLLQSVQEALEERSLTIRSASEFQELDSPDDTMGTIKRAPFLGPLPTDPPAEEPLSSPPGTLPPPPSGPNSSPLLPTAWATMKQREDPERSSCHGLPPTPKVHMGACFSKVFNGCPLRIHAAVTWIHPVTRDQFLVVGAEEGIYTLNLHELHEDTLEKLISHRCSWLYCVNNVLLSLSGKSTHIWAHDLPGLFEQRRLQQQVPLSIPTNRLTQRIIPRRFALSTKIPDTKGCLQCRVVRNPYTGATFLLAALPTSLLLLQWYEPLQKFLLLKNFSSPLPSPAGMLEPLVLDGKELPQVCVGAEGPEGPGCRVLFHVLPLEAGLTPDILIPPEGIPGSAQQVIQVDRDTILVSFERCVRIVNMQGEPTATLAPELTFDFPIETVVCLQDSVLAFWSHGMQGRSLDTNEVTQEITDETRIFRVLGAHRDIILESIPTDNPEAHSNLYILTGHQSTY
Sequence of Serine/threonine-protein kinase pim-2 (Homo sapiens) (Q9P1W9 whole entry, looked up): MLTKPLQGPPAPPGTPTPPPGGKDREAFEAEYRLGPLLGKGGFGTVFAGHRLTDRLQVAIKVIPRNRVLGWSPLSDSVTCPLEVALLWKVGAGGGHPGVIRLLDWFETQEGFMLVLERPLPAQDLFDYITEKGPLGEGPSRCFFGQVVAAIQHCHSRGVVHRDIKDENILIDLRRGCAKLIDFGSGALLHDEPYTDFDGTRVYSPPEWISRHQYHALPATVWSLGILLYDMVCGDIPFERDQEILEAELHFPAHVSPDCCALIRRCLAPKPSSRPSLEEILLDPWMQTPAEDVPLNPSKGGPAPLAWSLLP
Sequence of Receptor tyrosine-protein kinase erbB-2 (Homo sapiens) (P04626 whole entry, the tested form may be a part): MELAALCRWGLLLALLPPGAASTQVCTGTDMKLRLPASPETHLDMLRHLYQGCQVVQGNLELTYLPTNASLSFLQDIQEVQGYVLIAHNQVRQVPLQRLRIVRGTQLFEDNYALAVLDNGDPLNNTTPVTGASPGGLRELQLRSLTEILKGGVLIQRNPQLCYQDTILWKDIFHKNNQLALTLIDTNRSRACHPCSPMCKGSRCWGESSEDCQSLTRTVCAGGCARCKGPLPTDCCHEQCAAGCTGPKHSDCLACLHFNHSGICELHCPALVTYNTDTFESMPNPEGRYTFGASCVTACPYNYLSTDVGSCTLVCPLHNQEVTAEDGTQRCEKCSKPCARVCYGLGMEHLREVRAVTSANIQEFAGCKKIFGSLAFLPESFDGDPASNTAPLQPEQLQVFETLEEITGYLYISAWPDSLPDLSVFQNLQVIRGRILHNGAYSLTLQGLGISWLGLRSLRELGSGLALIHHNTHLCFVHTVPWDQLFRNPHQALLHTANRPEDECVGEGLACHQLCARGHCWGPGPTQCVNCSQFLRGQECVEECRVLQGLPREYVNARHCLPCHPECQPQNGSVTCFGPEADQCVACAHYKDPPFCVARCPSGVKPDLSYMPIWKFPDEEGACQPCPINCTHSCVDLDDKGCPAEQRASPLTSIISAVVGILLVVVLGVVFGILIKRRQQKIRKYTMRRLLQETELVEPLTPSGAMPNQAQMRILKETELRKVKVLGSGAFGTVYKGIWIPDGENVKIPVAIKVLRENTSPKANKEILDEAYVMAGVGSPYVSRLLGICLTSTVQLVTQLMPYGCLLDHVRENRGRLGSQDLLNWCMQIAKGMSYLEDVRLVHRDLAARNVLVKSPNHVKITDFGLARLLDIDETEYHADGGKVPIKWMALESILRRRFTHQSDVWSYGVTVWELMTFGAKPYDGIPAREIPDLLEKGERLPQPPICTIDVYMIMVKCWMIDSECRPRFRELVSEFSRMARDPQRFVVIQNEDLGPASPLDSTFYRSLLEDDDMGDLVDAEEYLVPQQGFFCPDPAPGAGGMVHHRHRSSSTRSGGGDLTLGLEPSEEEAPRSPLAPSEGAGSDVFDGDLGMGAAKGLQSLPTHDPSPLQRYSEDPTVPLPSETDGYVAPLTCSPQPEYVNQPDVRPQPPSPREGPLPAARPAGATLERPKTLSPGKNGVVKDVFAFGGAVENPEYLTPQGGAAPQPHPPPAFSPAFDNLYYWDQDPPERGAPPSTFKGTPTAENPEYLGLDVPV

With `COc1ccccc1-n1c(-c2ccccc2C)cn2c3c(=O)[nH]c(=O)n(C)c3nc12`, the results for the 50% inhibitory concentration (IC50) against Ephrin type-B receptor 4 [1] and at Ephrin type-B receptor 4 [9] were 47 nM and 180 nM, respectively. The Activity is 115% in test [2]; 70% in test [3]; 98% in test [4]; 89% in test [5]; 110% in [6]; 6% in test [7]. In [8], the Activity was determined as 95%.

In the case of `COc1ccccc1-n1c(-c2cc(O)ccc2C)cn2c3c(=O)[nH]c(=O)n(C)c3nc12`, the IC50 is 1.6 nM on Ephrin type-B receptor 4 [1] and 5 nM on Ephrin type-B receptor 4 [9]. For the same compound, the Activity in [10] was 88%; in [11] it was 27%; in [12] it was 96%; in test [13], 94%; in [14], 45%; in [15], 104%. Besides, the Activity came out at 2.4% in [16], 9.8% in [17] and 22% in [18].

Usually IC50 stands for the concentration that gives 50% inhibition.

For the origin of these results see ChEMBL document CHEMBL1154183, “Structure-based optimization of potent and selective inhibitors of the tyrosine kinase erythropoietin producing human hepatocellular carcinoma receptor B4 (EphB4)” (J Med Chem, 2009).
